According to publication PMC7583042 (Free radical biology & medicine, 2019):
Several values for one entry are separate records, joined by “and”; a condition that tells them apart may be missing. Equal values may be shown once. Entries after “also recorded” stand apart in the source; their conditions may differ. Read-outs that look alike come from different tables or passages of the source.

Key:
SmTGR WT [1] = molecular target: T1, SmTGR WT (Schistosoma mansoni, UniProt Q962Y6); experiment: biochemical; format: biochemical
human GR = molecular target: T2, human GR (Homo sapiens, UniProt P00390); experiment: biochemical; format: biochemical; details: for inhibition of Human GR @ 2 mM: 2 mM compound; for Apparent IC50 Human GR: 15 min preincubation with NADPH
T2 sequence (P00390 1-479 isoform P00390-2): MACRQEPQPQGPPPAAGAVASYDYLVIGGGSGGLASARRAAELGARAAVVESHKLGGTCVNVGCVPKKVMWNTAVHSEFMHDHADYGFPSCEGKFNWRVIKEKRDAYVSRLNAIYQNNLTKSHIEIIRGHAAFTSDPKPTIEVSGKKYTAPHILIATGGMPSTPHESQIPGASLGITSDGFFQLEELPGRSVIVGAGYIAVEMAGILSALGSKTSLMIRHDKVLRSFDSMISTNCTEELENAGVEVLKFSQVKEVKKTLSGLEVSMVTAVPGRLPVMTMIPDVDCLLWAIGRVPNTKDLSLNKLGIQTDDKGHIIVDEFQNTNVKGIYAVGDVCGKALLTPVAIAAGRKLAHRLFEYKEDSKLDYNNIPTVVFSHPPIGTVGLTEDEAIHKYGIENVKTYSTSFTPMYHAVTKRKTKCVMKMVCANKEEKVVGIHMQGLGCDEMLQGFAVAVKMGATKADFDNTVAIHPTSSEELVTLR

SmTGR-U597C [2] = molecular target: SmTGR-U597C (Schistosoma mansoni, UniProt Q962Y6); experiment: biochemical
SmTGR-U597C [3] = experiment: biochemical; details: 15 min
SmTGR WT [4] = molecular target: SmTGR WT (Schistosoma mansoni, UniProt Q962Y6, X597U); format: biochemical; details: global fitting of time dependent inactivation
SmTGR-E330A/D334A [5] = molecular target: T3, SmTGR-E330A/D334A (Schistosoma mansoni, UniProt Q962Y6, D334A/E330A); experiment: Time dependent inactivation of SmTGR-E330A/D334A; format: biochemical; details: global fitting of time dependent inactivation
Adult S. mansoni = experiment: Ex vivo cultured adult worm survival; format: cell-based, Schistosoma mansoni; details: ex vivo culture
Outline: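 Adult worms were isolated from infected mice and held 24 h in RPMI with 10% fetal calf serum, 10 mM glutamine and 1× penicillin/streptomycin. Test compound was then added to the medium at 10 or 50 μM. Worms were observed daily and scored dead when no movement was seen after several minutes' observation. Percentage dead is reported at 144 h.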

[6] = oQM-thiol adduct formation with Cys and GSH followed by RP-HPLC/MS; format: physicochemical; details: pH 7.4, ambient temperature
Outline: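 Test compound (1 mM) was incubated alone or with 1 mM Cys and GSH in 5 mM sodium phosphate, pH 7.4 (also pH 8.3), at ambient temperature. Aliquots were injected at time intervals onto C18 RP-HPLC, eluting with a 0–100% acetonitrile gradient in 0.1% formic acid. Peaks were identified by ESI-MS and CID MS/MS (−4.0 kV, m/z 125–2,000, 260 °C capillary).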

Rat TrxR = details: ref bioassay AID 588453, cited from earlier work; for IC50: read-out: Apparent IC50 Rat TrxR
[7] = molecular target: human glutathione S-transferase Ω−1 (GSTO1); details: ref bioassay AID 66188991; cited from earlier work
[8] = pKa of the amine named in the cell; source not stated; cited from earlier work
Larval S. mansoni = experiment: Ex vivo cultured larval worm survival; format: cell-based, Schistosoma mansoni; details: ex vivo culture
Outline: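 Schistosomula were made by mechanical transformation of cercariae shed from infected Biomphalaria glabrata, then isolated on a Percoll gradient. They were cultured 24 h in M-199 with 10% fetal calf serum before test compound was added at 10 μM. Daily observation scored larvae dead when motionless for several minutes. Percentage dead is reported at 120 h.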

SmTGR-E330A/D334A [9] = molecular target: T3, SmTGR-E330A/D334A; experiment: SmTGR-E330A/D334A mutant inhibition, DTNB assay; format: biochemical
SmTGR WT [10] = format: biochemical, Schistosoma mansoni
SmTGR WT [11] = molecular target: T1, SmTGR WT; experiment: NADPH oxidase activity of inhibited enzyme; format: biochemical; details: 50 μM inhibitor, 30 min, pyrogallol red
[12] = read-out: Apparent IC50 TGR, 15 min preincubation, NADPH present
[13] = read-out: IC50 (Table 2), SmTGR value repeated in Table 2

**Q.** Which IC50 (SmTGR WT [1]) does the source give for `Oc1ccc2ccccc2c1CN1CCOCC1` [Compound 1, 1-(Morpholin-4-ylmethyl)-2-naphthol] here?
**A.** Its IC50 is 0.61 ± 0.09 µM.

**Q.** And the IC50 (human GR)?
**A.** The IC50 was 71 ± 11.7 µM.

**Q.** And the IC50 (SmTGR-U597C [2])?
**A.** The IC50 was 100 µM.

**Q.** What about the “fold higher apparent IC50 for SmTGR-U597C than for WT” value (SmTGR-U597C [3]) of the same compound?
**A.** The value was 200 fold.

**Q.** And the “second order rate constant for inhibition of SmTGR WT” value (SmTGR WT [4])?
**A.** The value was 1830 M⁻¹ s⁻¹.

**Q.** And the “second order rate constant for inhibition of SmTGR E330/D334” value (SmTGR-E330A/D334A [5])?
**A.** Its value is 1300 M⁻¹ s⁻¹.

**Q.** What about the “Adult S. mansoni (144 h) 10 μM, worms dead” value (Adult S. mansoni) of the same compound?
**A.** Its value is 8% dead.

**Q.** What about the “Adult S. mansoni (144 h) 50 μM, worms dead” value (Adult S. mansoni) of the same compound?
**A.** The value was 13 % dead.

**Q.** And the “time to generate comparable amounts of oQM-thiol adduct” value [6]?
**A.** Its value is 1 h.

**Q.** And the IC50 (Rat TrxR)?
**A.** Its IC50 is 10 µM.

**Q.** What about the “Apparent IC50 GSTO1” value [7] of the same compound?
**A.** Its value is “not detected; also recorded: inactive”.

**Q.** And the “pka of the leaving group upon oQM formation” value (“pka” below) [8]?
**A.** The value was 8.3 (morpholine).

**Q.** What does the source list for `CCOC(=O)N1CCN(Cc2c(O)ccc3ccccc23)CC1` [Compound 2]?
**A.** IC50 (SmTGR WT [1]; [12]): 0.65 ± 0.12 µM; IC50 (SmTGR WT [1]; [13]): 0.65 ± 0.12 µM; inhibition of Human GR @ 2 mM (human GR): 35% inhibition @ 2 mM; Adult S. mansoni (144 h) 50 μM, worms dead (Adult S. mansoni): 5% dead; IC50 (Rat TrxR): 12.6 µM; Apparent IC50 GSTO1 [7]: inactive

**Q.** Which results are given for `CN(Cc1ccccc1)Cc1c(O)ccc2ccccc12` [Compound 3]?
**A.** IC50 (SmTGR WT [1]; [12]): 0.84 ± 0.03 µM; IC50 (SmTGR WT [1]; [13]): 0.84 ± 0.03 µM; inhibition of Human GR @ 2 mM (human GR): 20% inhibition @ 2 mM; Adult S. mansoni (144 h) 10 μM, worms dead (Adult S. mansoni): 0% dead; Adult S. mansoni (144 h) 50 μM, worms dead (Adult S. mansoni): 24 % dead; Larval S. mansoni (120 h) 10 μM, worms dead (Larval S. mansoni): 19% dead; Apparent IC50 Rat TrxR (Rat TrxR): inactive; Apparent IC50 GSTO1 [7]: inactive

**Q.** With `CN(C)Cc1c(O)ccc2ccccc12` [Compound 4, 1-[(Dimethylamino)methyl]-2-naphthol] as the compound, how does the IC50 (SmTGR WT [1]) read?
**A.** Its IC50 is 11.2 ± 1.9 µM.

**Q.** And the “inhibition of SmTGR WT at pH 6.4” value (SmTGR WT [1]; pH 6.4, data not shown)?
**A.** The value was “low micromolar range”.

**Q.** What about the IC50 (human GR) of the same compound?
**A.** Its IC50 is 1830 µM.

**Q.** And the IC50 (SmTGR-E330A/D334A [9])?
**A.** The IC50 was 44 ± 4.9 µM.

**Q.** What about the “fold higher inhibitor concentration needed for E330A/D334A than for WT” value (SmTGR-E330A/D334A [9]; same degree of inhibition) of the same compound?
**A.** Its value is 4 fold.

**Q.** And the IC50 (SmTGR-U597C [2])?
**A.** Its IC50 is 2000 µM.

**Q.** What about the “fold higher apparent IC50 for SmTGR-U597C than for WT” value (SmTGR-U597C [3]) of the same compound?
**A.** Its value is 200 fold.

**Q.** And the “second order rate constant for inhibition of SmTGR WT” value (SmTGR WT [4])?
**A.** Its value is 45.8 M⁻¹ s⁻¹.

**Q.** What about the “difference in inhibition rate between WT and E330A/D334A” value (SmTGR WT [10]; compound at 2 μM) of the same compound?
**A.** Its value is “about 360 fold”.

**Q.** What about the “WT inhibited faster than E330A/D334A” value (SmTGR WT [10]; compound at 20 μM) of the same compound?
**A.** Its value is 3 times.

**Q.** And the “second order rate constant for inhibition of SmTGR E330/D334” value (SmTGR-E330A/D334A [5])?
**A.** The value was 14.7 M⁻¹ s⁻¹.

**Q.** And the “induction of NADPH oxidase activity in the inhibited WT enzyme” value (SmTGR WT [11])?
**A.** The value was “able to induce”.

**Q.** And the “Adult S. mansoni (144 h) 10 μM, worms dead” value (Adult S. mansoni)?
**A.** Its value is 0% dead.

**Q.** What about the “time to generate comparable amounts of oQM-thiol adduct” value [6] of the same compound?
**A.** The value was 24 h.

**Q.** And the IC50 (Rat TrxR)?
**A.** Its IC50 is 31 µM and 31.6 µM.

**Q.** And the “Apparent IC50 GSTO1” value [7]?
**A.** The value was “not detected; also recorded: inactive”.

**Q.** And the “pka” value [8]?
**A.** The value was 11 (dimethylamine).

**Q.** Which IC50 (SmTGR WT [1]; [12]) does the source give for `Oc1ccc2ccccc2c1CN1CC=C(c2ccccc2)CC1` [Compound 5] here?
**A.** The IC50 was 11.9 ± 3.57 µM.

**Q.** What about the “Apparent IC50 Human GR” value (human GR) of the same compound?
**A.** Its value is “inactive”.

**Q.** What about the “Apparent IC50 Rat TrxR” value (Rat TrxR) of the same compound?
**A.** The value was “inactive”.

**Q.** And the “Apparent IC50 GSTO1” value [7]?
**A.** The value was “inactive”.

**Q.** Which IC50 (SmTGR WT [1]; [12]) does the source give for `Oc1ccc2ccccc2c1CN1CCCC1` [Compound 6] here?
**A.** The IC50 was 28.8 ± 5.37 µM.

**Q.** What about the “Apparent IC50 Human GR” value (human GR) of the same compound?
**A.** The value was “inactive”.

**Q.** What about the “Adult S. mansoni (144 h) 50 μM, worms dead” value (Adult S. mansoni) of the same compound?
**A.** The value was 0% dead.

**Q.** What about the “Apparent IC50 Rat TrxR” value (Rat TrxR) of the same compound?
**A.** Its value is “inactive”.

**Q.** And the “Apparent IC50 GSTO1” value [7]?
**A.** The value was “inactive”.

**Q.** What about the “pka” value [8] of the same compound?
**A.** The value was 11.2 (pyrolidine).

**Q.** Which IC50 (SmTGR WT [1]; [12]) does the source give for `Oc1ccc2ccccc2c1CN1CCCCC1` [Compound 7] here?
**A.** The IC50 was 57.6 ± 4.57 µM.

**Q.** What about the “Apparent IC50 Human GR” value (human GR) of the same compound?
**A.** Its value is “inactive”.

**Q.** What about the “Apparent IC50 Rat TrxR” value (Rat TrxR) of the same compound?
**A.** Its value is “inactive”.

**Q.** And the “pka” value [8]?
**A.** Its value is 11.2 (piperidine).
